Here are results for 15 molecules from ChEMBL document CHEMBL1275337, “Biflavonoids from Torreya nucifera displaying SARS-CoV 3CL(pro) inhibition” (Bioorg Med Chem, 2010).

The inhibition is the drop in the measured response relative to a control, in per cent. Read a high inhibition as a strong effect. For orientation: IC50 means the concentration needed to halve the response being measured. Read a low IC50 as inhibition by little substance. The term Ki denotes a measure of affinity in units of concentration, obtained from inhibition or displacement. Lower therefore signals higher affinity.

In assay [1] the target is Replicase polyprotein 1ab (Severe acute respiratory syndrome-related coronavirus) (UniProt P0C6X7). The experiment in a line: Inhibition of SARS coronavirus 3C-like protease at 200 uM after 60 mins by FRET assay.
In assay [2] the target is T1, Replicase polyprotein 1ab (Severe acute respiratory syndrome-related coronavirus, UniProt P0C6X7). The experiment in a line: Inhibition of SARS coronavirus 3C-like protease after 60 mins by FRET assay.
Assay [3] has as its target T1, Replicase polyprotein 1ab. The experiment in a line: Non-competitive inhibition of SARS coronavirus 3C-like protease by Dixon plot analysis. In short, it runs like this:
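Inhibition mode comes from FRET protease rates at substrate concentrations of 2.5, 5.0 and 10.0 µM across several inhibitor concentrations. Ki is taken from Dixon (1/V versus [I]) and Lineweaver-Burk plots; type is assigned from Vmax versus inhibitor concentration. Triplicate experiments.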

Each structure is given as a SMILES string.

The molecule `CC(=O)Oc1cc2c(cc1C(C)C)CC[C@H]1[C@](C)(CO)CCC[C@]21C` had an inhibition in assay [1] of 78.6%. This molecule also displayed an IC50 in assay [2] of 129 µM. Take `CC(C)c1cc2c(cc1O)[C@@]1(C)CCC[C@@](C)(CO)[C@@H]1CC2` [18-HYDROXYFERRUGINOL]: the inhibition in assay [1] turned out to be 45.8%. This molecule also gave an IC50 in assay [2] of 221 µM.

The molecule `CC(C)c1cc2c(cc1O)[C@@]1(C)CCC[C@@](C)(C=O)[C@@H]1CC2` [18-OXOFERRUGINOL] had an inhibition in assay [1] of 70.5%. The same molecule registered an IC50 in assay [2] of 163 µM. `CC(C)C1=CC2=CC[C@@H]3[C@](C)(CCC[C@@]3(C)C(=O)O)[C@H]2CC1` [ABIETIC ACID] gave an inhibition in assay [1] of 58%. Also, the IC50 in assay [2] stood at 189 µM. In turn, `O=c1cc(-c2ccc(O)c(-c3c(O)cc(O)c4c(=O)cc(-c5ccc(O)cc5)oc34)c2)oc2cc(O)cc(O)c12` [AMENTOFLAVONE] came in with a Ki in assay [3] of 13.8 µM.

On to `O=c1cc(-c2ccc(O)cc2)oc2cc(O)cc(O)c12` [APIGENIN], for which the inhibition in assay [1] came to 40%. In assay [2], this molecule had an IC50 of 281 µM. As for `COc1ccc(-c2cc(=O)c3c(O)cc(O)cc3o2)cc1-c1c(O)cc(O)c2c(=O)cc(-c3ccc(O)cc3)oc12` [BILOBETIN], in assay [3], affinity was put at a Ki of 80.4 µM. For the same molecule, in assay [2], the IC50 came to 72.3 µM. In assay [1], `CC(C)c1cc2c(cc1O)[C@@]1(C)CCCC(C)(C)[C@@H]1CC2` [FERRUGINOL] gave an inhibition of 92.7%. Moreover, the IC50 in assay [2] stood at 49.6 µM. Molecule `COc1cc(O)c2c(=O)cc(-c3ccc(OC)c(-c4c(O)cc(O)c5c(=O)cc(-c6ccc(O)cc6)oc45)c3)oc2c1` [GINKGETIN] gave an inhibitory constant (Ki) in assay [3] of 30.2 µM. In assay [2], this molecule showed an IC50 of 32 µM. Molecule `CC(C)c1cc2c(cc1O)[C@@]1(C)CC[C@H](O)C(C)(C)[C@@H]1CC2` [HINOKIOL] had an inhibition in assay [1] of 39.1%. Moreover, half-maximal inhibition in assay [2] (IC50) required 233 µM. On to `C=C[C@@]1(C)CC[C@H]2C(=CC[C@@H]3[C@]2(C)CCC[C@@]3(C)C(=O)O)C1` [ISOPIMARIC ACID], for which the inhibition in assay [1] was determined as 28.9%. The IC50 in assay [2] turned out to be 283 µM.

`C=C1CC[C@H]2[C@](C)(CO)CCC[C@]2(C)[C@H]1CC/C(C)=C\CO` [KAYADIOL] came in with an inhibition in assay [1] of 75.2%. This molecule also gave an IC50 in assay [2] of 138 µM. `O=c1cc(-c2ccc(O)c(O)c2)oc2cc(O)cc(O)c12` [LUTEOLIN] returned an IC50 in assay [2] of 20 µM. For `COC(=O)[C@]1(C)CCC[C@]2(C)c3ccc(C(C)C)cc3CC[C@@H]12` [METHYL DEHYDROABIETATE], the inhibition in assay [1] is 46.7%. Besides, the IC50 in assay [2] was 207 µM.

In assay [3], `COc1ccc(-c2cc(=O)c3c(O)cc(O)c(-c4cc(-c5cc(=O)c6c(O)cc(OC)cc6o5)ccc4OC)c3o2)cc1` [SCIADOPITISIN] showed a Ki of 35.6 µM. In assay [2], this molecule gave an IC50 of 38.4 µM.
